Results from ChEMBL document CHEMBL4190408 (J Med Chem, 2018).
In brackets after ≈: the same amount, converted by molar mass.

Key:
physchem [1] = conditions: buffer, pH 7.4
Cytochrome P450 3A4 [2] = target: T1, Cytochrome P450 3A4 (Homo sapiens, UniProt P08684); conditions: liver microsomes
[3] = target: T2, Voltage-gated inwardly rectifying potassium channel KCNH2 (Homo sapiens, UniProt Q12809)
[4] = Thermodynamic solubility of the compound in pH 7.4 solution after 90 mins by UVLC-MS analysis; assay type: physicochemical; conditions: for Therm_solubility: buffer, pH 7.4, 1.5 h; for solubility thermodynamic at 1.5 h: pH 7.4 solution, pH 7.4, read-out: Therm_solubility
physchem [5] = conditions: phosphate buffer, pH 7.4
in vitro [6] = conditions: mouse, liver microsomes
in vitro [7] = conditions: human, liver microsomes
[8] = target: T2, Voltage-gated inwardly rectifying potassium channel KCNH2; remark: listed apart in the source
Cytochrome P450 3A4 [9] = target: T1, Cytochrome P450 3A4
Mus musculus [10] = assay: Unbound Cmax in Balb/c mouse at 10 mg/kg, po after 1 hr; assay type: ADME, organism-based; conditions: in vivo
[11] = Fraction unbound in mouse blood; assay type: ADME, tissue-based
Mus musculus [12] = assay: Unbound AUC (infinity) in Balb/c mouse at 10 mg/kg, po after 1 hr; assay type: ADME, organism-based; conditions: in vivo
[13] = Oral bioavailability in Balb/c mouse at 10 mg/kg after 1 hr; assay type: ADME, organism-based; conditions: Balb/c, in vivo
Procedure, shortened: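 Male Balb/C mice, n=3. Oral dose of 10 mpk as a homogeneous suspension of crystalline solid in 0.1% Tween 80, 0.1% silicone antifoam, 1% methylcellulose (400 cps) in water. I.v. dose of 1 mpk in 30% DMA or 15% NMP, depending on the compound. Bioavailability was extrapolated from the i.v./p.o. experiments.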

[14] = Half life in Balb/c mouse at 1 mg/kg, iv; assay type: ADME, organism-based; conditions: Balb/c, in vivo
Procedure, shortened: (§1)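 Intravenous PK in male Balb/C mice, n=3, at 1 mpk. Vehicle was 30% DMA or 15% NMP, depending on the compound.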

[15] = Apparent clearance in Balb/c mouse at 10 mg/kg, po after 1 hr; assay type: ADME, organism-based; conditions: in vivo
[16] = Clearance in Balb/c mouse at 1 mg/kg, iv; assay type: ADME, organism-based; conditions: Balb/c, in vivo
Procedure, shortened: as §1

[17] = Volume of distribution at steady state in Balb/c mouse at 1 mg/kg, iv; assay type: ADME, organism-based; conditions: Balb/c, in vivo, read-out: Vdss
Procedure, shortened: as §1

Mus musculus [18] = assay: Unbound AUC in Balb/c mouse at 1 mg/kg, iv; assay type: ADME, organism-based; conditions: in vivo
Procedure, shortened: as §1

T2 sequence (Q12809 whole entry): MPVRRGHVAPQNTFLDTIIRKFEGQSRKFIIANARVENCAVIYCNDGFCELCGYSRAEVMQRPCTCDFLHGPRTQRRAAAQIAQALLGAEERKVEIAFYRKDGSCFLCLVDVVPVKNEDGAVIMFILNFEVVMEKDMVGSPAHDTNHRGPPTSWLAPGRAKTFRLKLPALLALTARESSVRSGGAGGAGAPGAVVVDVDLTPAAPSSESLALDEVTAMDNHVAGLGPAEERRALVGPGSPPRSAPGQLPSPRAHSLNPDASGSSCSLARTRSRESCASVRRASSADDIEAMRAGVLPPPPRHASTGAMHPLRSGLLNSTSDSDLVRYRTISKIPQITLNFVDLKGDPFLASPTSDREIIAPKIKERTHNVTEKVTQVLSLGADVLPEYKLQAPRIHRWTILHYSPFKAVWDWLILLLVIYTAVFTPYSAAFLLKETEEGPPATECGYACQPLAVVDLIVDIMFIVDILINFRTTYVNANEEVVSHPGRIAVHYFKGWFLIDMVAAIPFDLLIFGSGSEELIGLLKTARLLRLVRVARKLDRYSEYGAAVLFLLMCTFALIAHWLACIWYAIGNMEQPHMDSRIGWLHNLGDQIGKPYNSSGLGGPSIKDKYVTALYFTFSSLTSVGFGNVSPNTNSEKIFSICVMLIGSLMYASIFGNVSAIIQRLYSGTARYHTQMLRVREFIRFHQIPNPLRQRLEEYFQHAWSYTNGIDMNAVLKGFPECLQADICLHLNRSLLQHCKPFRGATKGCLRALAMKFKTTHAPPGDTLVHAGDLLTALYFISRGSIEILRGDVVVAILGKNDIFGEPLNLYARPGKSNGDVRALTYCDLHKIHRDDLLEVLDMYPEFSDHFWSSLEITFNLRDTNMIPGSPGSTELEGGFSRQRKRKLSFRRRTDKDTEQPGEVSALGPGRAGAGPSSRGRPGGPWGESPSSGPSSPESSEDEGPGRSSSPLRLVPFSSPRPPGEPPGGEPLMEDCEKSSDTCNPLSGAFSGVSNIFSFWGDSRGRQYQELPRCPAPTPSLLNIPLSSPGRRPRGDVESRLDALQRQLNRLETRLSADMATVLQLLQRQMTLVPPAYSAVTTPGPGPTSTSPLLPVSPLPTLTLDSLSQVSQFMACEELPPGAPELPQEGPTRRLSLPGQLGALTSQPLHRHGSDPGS
T1 sequence (P08684 whole entry): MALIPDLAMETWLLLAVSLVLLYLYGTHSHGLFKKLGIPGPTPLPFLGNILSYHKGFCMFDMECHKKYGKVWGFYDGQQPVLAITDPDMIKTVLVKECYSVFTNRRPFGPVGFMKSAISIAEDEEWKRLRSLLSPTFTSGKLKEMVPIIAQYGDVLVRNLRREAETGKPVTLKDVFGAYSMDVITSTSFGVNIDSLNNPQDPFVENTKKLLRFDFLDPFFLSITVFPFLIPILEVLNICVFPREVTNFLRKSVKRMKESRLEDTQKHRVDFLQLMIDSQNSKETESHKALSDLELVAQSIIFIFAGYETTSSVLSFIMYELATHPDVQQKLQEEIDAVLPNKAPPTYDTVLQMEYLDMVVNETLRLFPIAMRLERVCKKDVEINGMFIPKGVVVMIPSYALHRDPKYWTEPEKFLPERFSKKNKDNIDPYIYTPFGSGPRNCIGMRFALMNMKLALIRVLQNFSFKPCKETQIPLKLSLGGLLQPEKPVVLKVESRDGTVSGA

## COc1ccc(NC(=O)N2C[C@@H](C)N(c3nc(N)nc4scnc34)[C@@H](C)C2)cc1
Physchem [1]
  solubility kinetic at 1.5 h: 83 µM (≈ 34.3 µg/mL)
Cytochrome P450 3A4 [2]
  IC50: Nd(Insoluble)
[3]
  IC50: Nd(Insoluble)
[4]
  Therm_solubility: Nd(Insoluble)

## COc1ccc(NC(=O)N2CCN(c3nc(N)nc4sncc34)[C@@H](C)C2)c(C)c1
Physchem [1]
  solubility kinetic at 1.5 h: > 350 µM
Physchem [5]
  logD at 1.5 h: 1.96
[4]
  solubility thermodynamic at 1.5 h: 52 µM (≈ 21.5 µg/mL)

## COc1ccc(NC(=O)N2CCN(c3nc(N)nc4scnc34)[C@@H](C)C2)c(C)c1
Physchem [1]
  solubility kinetic at 1.5 h: 160 µM (≈ 66.2 µg/mL)
[4]
  solubility thermodynamic at 1.5 h: 3 µM (≈ 1.24 µg/mL)

## COc1ccc(CNC(=O)N2CCN(c3nc(N)nc4scnc34)CC2)cc1
Physchem [1]
  solubility kinetic at 1.5 h: 33 µM (≈ 13.2 µg/mL)
Physchem [5]
  logD at 1.5 h: 2.22

## COc1ccc(NC(=O)N2CCN(c3nc(N)nc4scnc34)C(C)C2)cc1 (stereo not given)
Physchem [1]
  solubility kinetic at 1.5 h: > 350 µM
Cytochrome P450 3A4 [2]
  IC50: Nd(Insoluble)
[3]
  IC50: Nd(Insoluble)
[4]
  Therm_solubility: Nd(Insoluble)

## COc1ccc(NC(=O)N2CCN(c3nc(N)nc4scnc34)CC2C)cc1 (stereo not given)
Physchem [1]
  solubility kinetic at 1.5 h: > 350 µM
Cytochrome P450 3A4 [2]
  IC50: Nd(Insoluble)
[3]
  IC50: Nd(Insoluble)
[4]
  Therm_solubility: Nd(Insoluble)

## COc1ccc(NC(=O)N2CC3CCC(C2)N3c2nc(N)nc3scnc23)cc1
Physchem [1]
  solubility kinetic at 1.5 h: > 350 µM
Cytochrome P450 3A4 [2]
  IC50: Nd(Insoluble)
[3]
  IC50: Nd(Insoluble)
[4]
  Therm_solubility: Nd(Insoluble)

## COc1ccc(NC(=O)N2CCN(c3nc(N)nc4sccc34)[C@@H](C)C2)c(C)c1
Physchem [1]
  solubility kinetic at 1.5 h: 82 µM (≈ 33.8 µg/mL)
Physchem [5]
  logD at 1.5 h: 2.39

## Nc1nc(N2CCN(C(=O)Nc3ccc(OC(F)(F)F)cc3)CC2)c2ncsc2n1
Physchem [1]
  solubility kinetic at 1.5 h: 12 µM (≈ 5.27 µg/mL)
Physchem [5]
  logD at 1.5 h: 3.39

## Nc1nc(N2CCN(C(=O)c3cn4ccccc4n3)CC2)c2ncsc2n1
Physchem [1]
  solubility kinetic at 1.5 h: > 350 µM
Physchem [5]
  logD at 1.5 h: 1.58

## COc1ccc(NC(=O)N2CCN(c3nc(N)nc4scnc34)CC2)cn1
Physchem [1]
  solubility kinetic at 1.5 h: 293 µM (≈ 113 µg/mL)
Physchem [5]
  logD at 1.5 h: 1.79

## COc1ccc(NC(=O)N2CCN(c3nc(N)nc4scnc34)[C@H](C)C2)c(C)c1
Physchem [1]
  solubility kinetic at 1.5 h: 170 µM (≈ 70.3 µg/mL)
[4]
  Therm_solubility: Nd(Insoluble)

## COc1ccc(NC(=O)N2C[C@H](C)N(c3nc(N)nc4scnc34)C[C@H]2C)cc1
Physchem [1]
  solubility kinetic at 1.5 h: 88 µM (≈ 36.4 µg/mL)
Cytochrome P450 3A4 [2]
  IC50: Nd(Insoluble)
[3]
  IC50: Nd(Insoluble)
[4]
  Therm_solubility: Nd(Insoluble)

## COc1ccc(NC(=O)N2CCN(c3nc(N)nc4scnc34)C(C)C2C)cc1 (stereo not given)
Physchem [1]
  solubility kinetic at 1.5 h: > 350 µM
Cytochrome P450 3A4 [2]
  IC50: Nd(Insoluble)
[3]
  IC50: Nd(Insoluble)
[4]
  Therm_solubility: Nd(Insoluble)

## COc1ccc(NC(=O)N2CCN(c3nc(N)nc4sc(-c5cccnc5)nc34)CC2)cc1
In vitro [6]
  microsomal CLint at 0.75 h, 3 µM: 87 µL/min/mg
In vitro [7]
  microsomal CLint at 0.75 h, 3 µM: 35 µL/min/mg

## Nc1nc(N2CCN(C(=O)c3cc4ccccc4[nH]3)CC2)c2ncsc2n1
Physchem [1]
  solubility kinetic at 1.5 h: 14 µM (≈ 5.31 µg/mL)
Physchem [5]
  logD at 1.5 h: 2.84

## COc1ccc(NC(=O)N2CCN(c3nc(N)nc4scnc34)[C@@H](C)C2)c(C)n1
Physchem [1]
  solubility kinetic at 1.5 h: > 350 µM
[8]
  IC50: > 30 µM
Cytochrome P450 3A4 [9]
  IC50: > 20 µM
[4]
  solubility thermodynamic at 1.5 h: 362 µM (≈ 150 µg/mL)

## COc1ccc(NC(=O)N2CCN(c3nc(N)nc4c3ncn4C)[C@@H](C)C2)c(C)c1
Physchem [1]
  solubility kinetic at 1.5 h: > 350 µM
Mus musculus [10]
  fCmax: 1087 nM
In vitro [6]
  microsomal CLint at 0.75 h, 3 µM: 10 µL/min/mg
[11]
  fraction unbound: 0.2
Mus musculus [12]
  fAUC: 1.746 µM·h
[13]
  bioavailability: 39%
In vitro [7]
  microsomal CLint at 0.75 h, 3 µM: 9 µL/min/mg
[14]
  half-life: 48 min
Physchem [5]
  logD at 1.5 h: 1.35
[15]
  CL/F: 46 mL/min/kg
[16]
  clearance: 19 mL/min/kg
[17]
  Vd: 0.8 L/kg
[4]
  solubility thermodynamic at 1.5 h: 150 µM (≈ 61.6 µg/mL)
Mus musculus [18]
  fAUC: 0.447 µM·h

## Nc1nc(N2CCN(C(=O)c3nc4ccccc4[nH]3)CC2)c2ncsc2n1
Physchem [1]
  solubility kinetic at 1.5 h: 38 µM (≈ 14.5 µg/mL)
Physchem [5]
  logD at 1.5 h: 2.54

## COc1ccc(CC(=O)N2CCN(c3nc(N)nc4scnc34)CC2)cc1OC
Physchem [1]
  solubility kinetic at 1.5 h: > 350 µM
Physchem [5]
  logD at 1.5 h: 1.5

## COc1ccc(NC(=O)N2CCN(c3nc(N)nc4scnc34)CC2)c(C)c1
Physchem [1]
  solubility kinetic at 1.5 h: 33 µM (≈ 13.2 µg/mL)
Physchem [5]
  logD at 1.5 h: 2.03

## Cc1cccc(NC(=O)N2CCN(c3nc(N)nc4scnc34)CC2)c1
Physchem [1]
  solubility kinetic at 1.5 h: 34 µM (≈ 12.6 µg/mL)
Physchem [5]
  logD at 1.5 h: 2.81

## COc1ccc(NC(=O)N2CCN(c3nc(N)nc4scnc34)[C@@H](C)C2)cc1
Physchem [1]
  solubility kinetic at 1.5 h: > 350 µM
Mus musculus [10]
  fCmax: 194 nM
In vitro [6]
  microsomal CLint at 0.75 h, 3 µM: 35 µL/min/mg
[11]
  fraction unbound: 0.02
Mus musculus [12]
  fAUC: 0.205 µM·h
[13]
  bioavailability: 68%
In vitro [7]
  microsomal CLint at 0.75 h, 3 µM: 14 µL/min/mg
[8]
  IC50: 17 µM
[14]
  half-life: 54 min
Physchem [5]
  logD at 1.5 h: 2.32
[15]
  CL/F: 42 mL/min/kg
Cytochrome P450 3A4 [9]
  IC50: > 20 µM
[16]
  clearance: 29 mL/min/kg
[17]
  Vd: 1 L/kg
[4]
  solubility thermodynamic at 1.5 h: 30 µM (≈ 12 µg/mL)
Mus musculus [18]
  fAUC: 0.03 µM·h

## Cc1ccc(NC(=O)N2CCN(c3nc(N)nc4scnc34)CC2)cc1
Physchem [1]
  solubility kinetic at 1.5 h: 21 µM (≈ 7.76 µg/mL)
Physchem [5]
  logD at 1.5 h: 2.55

## Nc1nc(N2CCN(C(=O)Nc3ccccc3)CC2)c2ncsc2n1
Physchem [1]
  solubility kinetic at 1.5 h: 178 µM (≈ 63.3 µg/mL)
Physchem [5]
  logD at 1.5 h: 2.21

## COc1ccc(NC(=O)N2C3CCC2CN(c2nc(N)nc4scnc24)C3)cc1
Physchem [1]
  solubility kinetic at 1.5 h: > 350 µM
Cytochrome P450 3A4 [2]
  IC50: Nd(Insoluble)
[3]
  IC50: Nd(Insoluble)
[4]
  Therm_solubility: Nd(Insoluble)

## Cc1ccccc1NC(=O)N1CCN(c2nc(N)nc3scnc23)CC1
Physchem [1]
  solubility kinetic at 1.5 h: 33 µM (≈ 12.2 µg/mL)
Physchem [5]
  logD at 1.5 h: 2.12

## Nc1nc(N2CCN(C(=O)COc3ccc(Cl)cc3)CC2)c2ncsc2n1
Physchem [1]
  solubility kinetic at 1.5 h: 13 µM (≈ 5.26 µg/mL)
Physchem [5]
  logD at 1.5 h: 2.68

## COc1cc(C)c(NC(=O)N2CCN(c3nc(N)nc4scnc34)CC2)cn1
Physchem [1]
  solubility kinetic at 1.5 h: > 350 µM
Physchem [5]
  logD at 1.5 h: 1.66

## COc1ccc(NC(=O)N2CCN(c3nc(N)nc4scnc34)CC2)c(C)n1
Physchem [1]
  solubility kinetic at 1.5 h: 207 µM (≈ 82.9 µg/mL)
Physchem [5]
  logD at 1.5 h: 1.65

## Nc1nc(N2CCN(C(=O)Nc3cccnc3)CC2)c2ncsc2n1
Physchem [1]
  solubility kinetic at 1.5 h: > 350 µM
Physchem [5]
  logD at 1.5 h: 1.46
